ChEMBL document CHEMBL4371006, “Discovery of N-[4-(Quinolin-4-yloxy)phenyl]benzenesulfonamides as Novel AXL Kinase Inhibitors” (J Med Chem, 2018)

Target: LIM domain kinase 2 (Homo sapiens, UniProt P53671)
Experiment: Binding affinity to LIMK2 in SILAC-labeled human MDA-MB-231 cells lysate by mass spectrometry based kinAffinity assay
Type: subcellular
How it was run: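 Chemical proteomics: MDA-MB-231 lysate bound to matrix of immobilized broad kinase inhibitors at several densities (BC50), then competed with increasing free compound (CC50); proteins quantified by mass spectrometry, Kd via Cheng-Prusoff. Two competition formats run in parallel to check equilibrium.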

Sequence of LIM domain kinase 2 (P53671 whole entry, the tested form may be a part): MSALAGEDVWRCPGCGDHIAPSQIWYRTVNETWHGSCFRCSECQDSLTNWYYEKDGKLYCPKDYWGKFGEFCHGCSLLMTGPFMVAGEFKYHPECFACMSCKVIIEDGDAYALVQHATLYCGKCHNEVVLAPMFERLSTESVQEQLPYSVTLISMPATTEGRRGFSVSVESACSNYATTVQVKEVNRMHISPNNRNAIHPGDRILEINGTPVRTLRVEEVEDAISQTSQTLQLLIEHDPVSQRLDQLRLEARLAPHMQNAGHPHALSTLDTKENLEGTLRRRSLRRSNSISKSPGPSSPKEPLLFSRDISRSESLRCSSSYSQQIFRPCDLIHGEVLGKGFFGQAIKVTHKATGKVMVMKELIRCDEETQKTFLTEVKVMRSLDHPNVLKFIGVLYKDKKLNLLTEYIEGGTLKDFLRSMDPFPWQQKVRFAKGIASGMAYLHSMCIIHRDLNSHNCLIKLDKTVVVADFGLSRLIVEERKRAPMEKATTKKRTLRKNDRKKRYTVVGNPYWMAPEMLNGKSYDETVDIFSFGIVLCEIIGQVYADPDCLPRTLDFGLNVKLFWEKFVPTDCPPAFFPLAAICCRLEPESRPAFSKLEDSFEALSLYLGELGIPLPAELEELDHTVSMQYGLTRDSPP

Kd(free): 2784 nM
Compound: COc1cc2c(Oc3ccc(NS(=O)(=O)c4c(F)cccc4F)cc3F)ccnc2cc1OCCCN1CCN(C)CC1
